Wee1 stabilizer: human Wee1 degradation inhibition, primary screen; 1.2% of 220,000 active; P30291; HeLa Luc-Wee1K328M stability, luciferase luminescence; 100% = proteasome inhibitor MG132 effect; reporter increase, % at 5 µM; AID 1321;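 active = activation above the mean of all tested compounds plus 3 SD, set per screening run, cut at about 8.8% in these data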;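 note: cells exposed to compound for 20 h before luminescence read; 0% = DMSO alone and 100% = MG132 at 30 µM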
zVAD death inh: L929 zVAD cell death inhibition | L929 zVAD necroptosis rescue, ATP luminescence, 24 h; with zVAD 60 µM | viability rescue, % at 10 µM | 0.38% of 220,000 active;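 active = activation, scaled between plate controls, above about 75%, limit read from the data; inactive = activation under that limit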;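 note: 0% = zVAD with DMSO and 100% = DMSO alone without zVAD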
MDM2 E3 inh: blocks human Mdm2 ubiquitin ligase activity. 0.11% of 210,000 active. cell-based MDM2 ubiquitination luciferase reporter, 2 h; 0 = plate control, 100 = twice control, blank-subtracted. signal enhancement, % at 5 µM. Q00987;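 active = signal enhancement of 30% or more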;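 note: luminescence tracks abundance of the self-degrading MDM2-luciferase fusion protein; higher signal means inhibition of MDM2 E3 ligase activity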
Target sequence (Q00987 whole entry, looked up, the tested form may be a part): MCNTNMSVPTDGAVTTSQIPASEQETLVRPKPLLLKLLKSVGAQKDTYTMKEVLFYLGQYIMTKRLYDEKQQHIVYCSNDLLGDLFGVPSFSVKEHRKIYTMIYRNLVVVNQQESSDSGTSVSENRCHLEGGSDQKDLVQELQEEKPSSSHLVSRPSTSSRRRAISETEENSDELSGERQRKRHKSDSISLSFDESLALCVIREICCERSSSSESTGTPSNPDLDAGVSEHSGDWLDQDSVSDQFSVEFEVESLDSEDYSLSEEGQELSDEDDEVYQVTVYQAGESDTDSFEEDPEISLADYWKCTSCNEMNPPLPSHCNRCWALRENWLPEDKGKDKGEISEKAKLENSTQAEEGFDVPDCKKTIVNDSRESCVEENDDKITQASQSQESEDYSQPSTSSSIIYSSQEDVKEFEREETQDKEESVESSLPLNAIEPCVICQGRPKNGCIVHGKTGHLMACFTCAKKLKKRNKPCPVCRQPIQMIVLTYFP
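Buffer or medium: Cells held in DMEM | Assay system: Stable mammalian line carrying autodegrading MDM2–luciferase fusion reporter | Quantity: 2000 cells/well | Times: 4 h settle plus 2 h compound, 37 °C | Doses: One concentration, 5 µM, with 0.2% DMSO | Technique: Luminescence with SteadyLite reagent, 15 min at room temperature | Benchmarks: Plate controls and plate blanks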
TNF death inh: TNF-alpha cell death inhibition in Jurkat FADD-/- cells; 0.068% of 220,000 active; activation (protection from cell death), % at 10 µM; AID 463075; Jurkat FADD-/- TNF necroptosis rescue, ATP luminescence, 24 h; 0 = TNF only, 100 = no-TNF cells;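 active = activation, meaning protection from cell death, of at least 50% relative to plate controls; inactive = activation below 50%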;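 note: necroptosis triggered by 40 ng/mL TNF-alpha added together with compound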
Pf gametocyte: inhibitors of late stage P. falciparum gametocyte viability | P. falciparum stage V gametocytes, ATP luminescence, 24 h | 0.065% of 150,000 active | inhibition, % at 10.9 µM;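 active = inhibition above the mean plus 3 SD of compounds within the control limits, set per campaign, cut at about 38% in these data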;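 note: 0% = DMSO wells and 100% = medium only without gametocytes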
Wee1 degr conf: human Wee1 degradation inhibition, confirmation; shares compounds with Wee1 stabilizer; HeLa Luc-Wee1K328M degradation, luminescence; vehicle 0%, proteasome-blocked wells 100%; activation, % at 5 µM; 4% of 1,100 active; AID 1410; in the data active = activation above about 8.9%
Starred values were filed as active, the others as inactive; / = no result given. A selection: hits, their analogues and other compounds. The true share with any hit is near 1.6%.

SMILES	Wee1 stabilizer	zVAD death inh	MDM2 E3 inh	TNF death inh	Pf gametocyte	Wee1 degr conf
O=C(Nc1nc2ccsc2c(=O)s1)C1CCC1	-1	0	-11	1	-12	/
CC(C)CC(OC(=O)c1ccco1)C(=O)NCC1CCCO1 (centres undefined)	-2	0	-27	-3	/	/
COc1cc(CNc2ccc(N3CCN(C(C)=O)CC3)cc2)ccc1OCc1ccc(F)cc1	12*	6	-3	0	-35	3
O=C(Nc1cccc([N+](=O)[O-])c1)Nc1ccc2c(c1)OCCO2	17*	4	-8	0	15	4
COc1ccc(OCC(=O)Nc2ccccc2-c2ccccc2)cc1	0	3	-4	-7	23	/
NC(=O)[C@@H]1CCCN1Cc1nc(-c2cccs2)no1	11*	0	1	0	6	-1
CCOc1ccc(-c2cc(C(=O)N3CCN(C)CC3)c3ccccc3n2)cc1	17*	0	-32	-8	33	1
COc1ccc(F)cc1C(=O)C1CCCN(C(=O)CSc2ccccn2)C1 (centres undefined)	-1	0	-3	1	/	/
Cc1cc(C)n2nc(C(=O)NCc3ccco3)cc2n1	17*	1	-14	0	3	1
CC(=O)c1ccc(N=Nc2ccc(C)cc2)cc1	24*	0	-53	-1	1	-4
COc1ccc(/C=N/NC(=O)c2cc(C3CC3)[nH]n2)cc1OC	2	63	-6	9	7	/
CC(=O)Nc1ccc(S(=O)(=O)Nc2nc3ccccc3s2)cc1	1	0	-4	0	/	/
CCCCN(CC)CCNc1c(NC2CCN(C(=O)OCC)CC2)c(=O)c1=O	-2	7	-5	2	/	/
CC1=NN(c2ccccc2)C(=O)/C1=C/C=C/c1ccccc1	-1	0	/	-9	11	/
Cc1ccc2c(CSc3nnc(C4CC4)n3N)cc(=O)oc2c1C	12*	0	-7	-4	13	2
CC1CN(Cc2nc3ccccc3c(=O)[nH]2)CC(C)O1 (centres undefined)	5	0	0	0	-7	/
CCOc1ccc(N2C(=O)CC(Sc3nnnn3-c3ccccc3)C2=O)cc1 (centres undefined)	14*	-1	-5	-1	0	-1
CC(=O)c1cccc(N(CC(=O)N2CCCC2)S(C)(=O)=O)c1	2	1	8	-1	18	/
O=C(c1ccc(COc2ccccc2Cl)o1)N1CCN(c2ccccc2)CC1	1	2	-14	2	/	/
O=C1c2ccccc2C(=O)N1CCc1csc(-c2ccccc2)n1	-1	0	4	-4	-13	/
COc1ccccc1C1SCCN1S(C)(=O)=O (centres undefined)	21*	0	-2	0	/	5
CC(=O)N1CCN(C(=O)COc2ccc(N(C)S(=O)(=O)c3cccs3)cc2)CC1	1	-1	/	-1	-8	/
Cc1cc(C)n(-c2ccc(C(=O)Nc3ccccc3N3CCOCC3)cc2)n1	7	0	-6	-4	/	/
COc1ccc(-c2cc(=NC(CC(C)C)C(=O)O)c3cc(C)ccc3o2)cc1 (centres undefined)	12*	-1	3	-2	6	-1
CN(C)Cc1ccc(F)cc1Sc1ccc(Cl)cc1Cl	-1	1	-19	-2	/	/
SMILES	Wee1 stabilizer	zVAD death inh	MDM2 E3 inh	TNF death inh	Pf gametocyte	Wee1 degr conf
COc1ccc2c(c1)c(CC(=O)Nc1cc(C)ccc1C)c(C)n2C(=O)c1ccc(Cl)cc1	14*	/	9	2	/	2
COc1cc(OC)cc(C(=O)NC2CCSC2=O)c1 (centres undefined)	12*	0	-9	-3	10	0
COc1ccc(C2CC(c3ccc(C)o3)=NN2C(C)=O)cc1 (centres undefined)	12*	1	-13	31	7	1
O=C(Cn1nc(-c2ccccc2Cl)ccc1=O)Nc1ccccc1-c1ccccc1	25*	0	-3	2	/	2
COc1ccc(C(=O)Nc2cccc(C)c2)cc1	12*	0	-11	-3	-3	0
Cc1c(Cl)cccc1NC(=O)CSc1nnc(C)n1-c1ccccc1	4	0	-18	-3	/	/
Cc1cccn2c1nc(=S)n2C(=O)c1ccco1	12*	/	-3	-6	4	10*
Cc1ccnc(NC(=O)CCC(=O)N(CC(=O)NC2CCCCC2)c2ccc3c(c2)OCO3)c1	/	/	/	/	16	/

Screening results deposited in PubChem by several laboratories.
